Starred links: 1 amine or outer side, 2 acyl side, 3 side chain; linkers in the order of their positions; H or OH if unused. Non-standard residues stand in square brackets, D forms with d. Residues, ends and D or L forms follow the SMILES beside them. X11 = CC(C)CNC(=N)NCCCC[C@H](N[*:1])C(=O)[*:2]; X2 = CCN(C)C(=N)NCCCC[C@H](N[*:1])C(=O)[*:2]; X8 = CCN(CC)C(=N)NCCC[C@H](N[*:1])C(=O)[*:2]; X12 = CCCNC(=N)NCCCC[C@H](N[*:1])C(=O)[*:2]; X3 = CN(C)C(=N)NCCCC[C@H](N[*:1])C(=O)[*:2]; X5 = CCN(CC)C(=N)NCC[C@H](N[*:1])C(=O)[*:2]; X6 = N=C(NCCC[C@H](N[*:1])C(=O)[*:2])N1CCC1; X7 = CCN(C)C(=N)NCC[C@H](N[*:1])C(=O)[*:2]; X9 = N=C(NCC[C@H](N[*:1])C(=O)[*:2])N1CCC1; X10 = CNC(=N)NCCCC[C@H](N[*:1])C(=O)[*:2]; Arg(ω-nPr) = CCCNC(=N)NCCC[C@H](N)C(=O)O; Arg(Me2s) = CN=C(NC)NCCC[C@H](N)C(=O)O; X4 = CNC(=N)NCC[C@H](N[*:1])C(=O)[*:2]; Arg(Et) = CCNC(=N)NCCC[C@H](N)C(=O)O; Agb = N=C(N)NCC[C@H](N)C(=O)O
Experiments:
[1] = molecular target: T1, Pyroglutamylated RF-amide peptide receptor (Homo sapiens, UniProt Q96P65); assay: Agonist activity at human QRFPR expressed in CHO cells co-expressing Galpha16 assessed as increase Ca2+ mobilization after 3 mins by Fluo-4 AM-based scanning fluorometery; type: functional, cell-based
T1 sequence (Q96P65 whole entry): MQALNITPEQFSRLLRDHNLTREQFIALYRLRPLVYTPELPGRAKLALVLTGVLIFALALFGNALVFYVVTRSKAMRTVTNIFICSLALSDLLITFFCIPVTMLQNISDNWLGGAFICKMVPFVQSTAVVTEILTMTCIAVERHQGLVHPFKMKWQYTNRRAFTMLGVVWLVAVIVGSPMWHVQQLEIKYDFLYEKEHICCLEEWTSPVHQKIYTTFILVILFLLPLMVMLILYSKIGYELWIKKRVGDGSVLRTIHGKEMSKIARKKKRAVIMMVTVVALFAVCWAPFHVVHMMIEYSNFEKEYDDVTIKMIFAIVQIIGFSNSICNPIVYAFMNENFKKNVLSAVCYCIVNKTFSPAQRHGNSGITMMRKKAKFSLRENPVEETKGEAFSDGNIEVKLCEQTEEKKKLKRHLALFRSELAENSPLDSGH
Summary of the method: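 CHO-Gα16 cells stably expressing human QRFPR, seeded at 40,000 cells/well 24 h ahead. Loaded 1 h with 2 µM Fluo-4 AM plus 0.01% pluronic acid, washed, then 30 min in HBSS with 2.5 mM probenecid and 5 mM HEPES. Compounds added at final 10^-11 to 10^-5 M; fluorescence recorded 3 min on a scanning fluorometer. EC50 from sigmoidal variable-slope fits, ≥3 experiments in triplicate.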

[2] = molecular target: T1, Pyroglutamylated RF-amide peptide receptor; assay: Antagonist activity at human QRFPR expressed in CHO cells co-expressing Galpha16 assessed as inhibition of 26RFa-induced Ca2+ mobilization preincubated for 15 mins followed by agonist addition measured after 3 mins by Fluo-4 AM-based scanning fluorometery; type: functional, cell-based
Summary of the method: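 CHO-Gα16-hQRFPR cells loaded 1 h with 2 µM Fluo-4 AM, then incubated 15 min with graded compound. A 10^-7 M final 26RFa pulse was given during recording. Background subtracted, baseline normalized to 100%, peak fluorescence taken per concentration. IC50 from sigmoidal variable-slope fits, ≥3 experiments in triplicate. Maximal effect at 10^-4 M expressed as % inhibition of the 26RFa (10^-7 M) response.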

| EC50 [1] [µM] | IC50 [2] [µM] | SMILES |
| --- | --- | --- |
| > 100 | > 100 | N=C(N)NCC[C@H](NC(=O)[C@H](Cc1ccccc1)NC(=O)[C@H](CO)NC(=O)[C@H](Cc1ccccc1)NC(=O)CNC(=O)CN)C(=O)N[C@@H](Cc1ccccc1)C(N)=O (H-GGFSF[Agb]F-NH2) |
| 1.37 |  | CCNC(=N)NCCC[C@H](NC(=O)[C@H](Cc1ccccc1)NC(=O)[C@H](CO)NC(=O)[C@H](Cc1ccccc1)NC(=O)CNC(=O)CN)C(=O)N[C@@H](Cc1ccccc1)C(N)=O (H-GGFSF[Arg(Et)]F-NH2) |
| > 100 | > 100 | C/N=C(/NC)NCCC[C@H](NC(=O)[C@H](Cc1ccccc1)NC(=O)[C@H](CO)NC(=O)[C@H](Cc1ccccc1)NC(=O)CNC(=O)CN)C(=O)N[C@@H](Cc1ccccc1)C(N)=O (H-GGFSF[Arg(Me2s)]F-NH2) |
| 1.4 |  | CCCNC(=N)NCCC[C@H](NC(=O)[C@H](Cc1ccccc1)NC(=O)[C@H](CO)NC(=O)[C@H](Cc1ccccc1)NC(=O)CNC(=O)CN)C(=O)N[C@@H](Cc1ccccc1)C(N)=O (H-GGFSF[Arg(ω-nPr)]F-NH2) |
| > 100 | > 100 | CCN(C)C(=N)NCCCC[C@H](NC(=O)[C@H](Cc1ccccc1)NC(=O)[C@H](CO)NC(=O)[C@H](Cc1ccccc1)NC(=O)CNC(=O)CN)C(=O)N[C@@H](Cc1ccccc1)C(N)=O (H-GGFSF[X2]F-NH2) |
| > 100 | > 100 | CN(C)C(=N)NCCCC[C@H](NC(=O)[C@H](Cc1ccccc1)NC(=O)[C@H](CO)NC(=O)[C@H](Cc1ccccc1)NC(=O)CNC(=O)CN)C(=O)N[C@@H](Cc1ccccc1)C(N)=O (H-GGFSF[X3]F-NH2) |
| > 100 | > 100 | CNC(=N)NCC[C@H](NC(=O)[C@H](Cc1ccccc1)NC(=O)[C@H](CO)NC(=O)[C@H](Cc1ccccc1)NC(=O)CNC(=O)CN)C(=O)N[C@@H](Cc1ccccc1)C(N)=O (H-GGFSF[X4]F-NH2) |
| > 100 | > 100 | CCN(CC)C(=N)NCC[C@H](NC(=O)[C@H](Cc1ccccc1)NC(=O)[C@H](CO)NC(=O)[C@H](Cc1ccccc1)NC(=O)CNC(=O)CN)C(=O)N[C@@H](Cc1ccccc1)C(N)=O (H-GGFSF[X5]F-NH2) |
| > 100 | > 100 | N=C(NCCC[C@H](NC(=O)[C@H](Cc1ccccc1)NC(=O)[C@H](CO)NC(=O)[C@H](Cc1ccccc1)NC(=O)CNC(=O)CN)C(=O)N[C@@H](Cc1ccccc1)C(N)=O)N1CCC1 (H-GGFSF[X6]F-NH2) |
| > 100 | > 100 | CCN(C)C(=N)NCC[C@H](NC(=O)[C@H](Cc1ccccc1)NC(=O)[C@H](CO)NC(=O)[C@H](Cc1ccccc1)NC(=O)CNC(=O)CN)C(=O)N[C@@H](Cc1ccccc1)C(N)=O (H-GGFSF[X7]F-NH2) |
| > 100 | > 100 | CCN(CC)C(=N)NCCC[C@H](NC(=O)[C@H](Cc1ccccc1)NC(=O)[C@H](CO)NC(=O)[C@H](Cc1ccccc1)NC(=O)CNC(=O)CN)C(=O)N[C@@H](Cc1ccccc1)C(N)=O (H-GGFSF[X8]F-NH2) |
| > 100 | > 100 | N=C(NCC[C@H](NC(=O)[C@H](Cc1ccccc1)NC(=O)[C@H](CO)NC(=O)[C@H](Cc1ccccc1)NC(=O)CNC(=O)CN)C(=O)N[C@@H](Cc1ccccc1)C(N)=O)N1CCC1 (H-GGFSF[X9]F-NH2) |
| > 100 | > 100 | CNC(=N)NCCCC[C@H](NC(=O)[C@H](Cc1ccccc1)NC(=O)[C@H](CO)NC(=O)[C@H](Cc1ccccc1)NC(=O)CNC(=O)CN)C(=O)N[C@@H](Cc1ccccc1)C(N)=O (H-GGFSF[X10]F-NH2) |
| 2.75 |  | CC(C)CNC(=N)NCCCC[C@H](NC(=O)[C@H](Cc1ccccc1)NC(=O)[C@H](CO)NC(=O)[C@H](Cc1ccccc1)NC(=O)CNC(=O)CN)C(=O)N[C@@H](Cc1ccccc1)C(N)=O (H-GGFSF[X11]F-NH2) |
| > 100 | > 100 | CCCNC(=N)NCCCC[C@H](NC(=O)[C@H](Cc1ccccc1)NC(=O)[C@H](CO)NC(=O)[C@H](Cc1ccccc1)NC(=O)CNC(=O)CN)C(=O)N[C@@H](Cc1ccccc1)C(N)=O (H-GGFSF[X12]F-NH2) |

Source: ChEMBL document CHEMBL4270668, “Design, Synthesis, Molecular Dynamics Simulation, and Functional Evaluation of a Novel Series of 26RFa Peptide Analogues Containing a Mono- or Polyalkyl Guanidino Arginine Derivative” (J Med Chem, 2018)
